From PubChem
Compounds with a hit are over-represented: about 3.9% of the library has one in this group of screens.
ANO1 activ = TMEM16A chloride channel activators or potentiators, primary screen, cell-based, HTS | Anoctamin-1 (Mus musculus), Q8BHY3 | HEK293 TMEM16A/YFP-H148Q/I152L, iodide quench fluorescence; hits give low values | B-score at 10 µM | 340,000 compounds, 0.3% hits;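 active = fluorescence-ratio B-score plate-corrected deviation score at least 3 library SD below zero, with starting fluorescence score within 5 deviations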;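 note: channel opened by trigger with iodide after compound preincubation; score built on the fluorescence ratio of max minus min over baseline; more negative score means more quench and so TMEM16A activation or potentiation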
Target sequence (Q8BHY3 whole entry, looked up): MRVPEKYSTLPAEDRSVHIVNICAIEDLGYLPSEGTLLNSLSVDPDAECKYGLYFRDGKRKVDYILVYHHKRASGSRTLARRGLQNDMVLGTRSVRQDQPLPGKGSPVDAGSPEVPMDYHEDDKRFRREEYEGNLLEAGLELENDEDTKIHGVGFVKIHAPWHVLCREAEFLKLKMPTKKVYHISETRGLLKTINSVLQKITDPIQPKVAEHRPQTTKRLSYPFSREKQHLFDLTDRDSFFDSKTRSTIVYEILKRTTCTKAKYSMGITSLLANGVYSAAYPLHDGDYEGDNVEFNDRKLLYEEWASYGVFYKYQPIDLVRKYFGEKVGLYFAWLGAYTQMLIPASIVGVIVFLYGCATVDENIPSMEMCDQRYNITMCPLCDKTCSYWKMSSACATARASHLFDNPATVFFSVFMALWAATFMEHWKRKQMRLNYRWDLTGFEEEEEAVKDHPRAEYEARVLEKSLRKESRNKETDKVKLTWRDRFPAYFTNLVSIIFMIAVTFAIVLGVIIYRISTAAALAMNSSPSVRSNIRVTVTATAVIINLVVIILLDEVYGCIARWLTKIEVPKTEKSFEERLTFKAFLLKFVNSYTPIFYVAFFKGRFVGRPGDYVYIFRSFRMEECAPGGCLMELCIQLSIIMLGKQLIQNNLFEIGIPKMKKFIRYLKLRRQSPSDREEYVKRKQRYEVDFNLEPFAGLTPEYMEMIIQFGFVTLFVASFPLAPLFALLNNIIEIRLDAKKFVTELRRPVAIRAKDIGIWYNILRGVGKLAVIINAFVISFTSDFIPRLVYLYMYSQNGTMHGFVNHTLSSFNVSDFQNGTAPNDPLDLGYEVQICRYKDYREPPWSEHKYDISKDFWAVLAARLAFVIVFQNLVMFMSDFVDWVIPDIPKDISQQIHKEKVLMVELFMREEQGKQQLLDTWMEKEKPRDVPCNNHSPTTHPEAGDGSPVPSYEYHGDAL
CRFBP-R2 agonist = agonists of CRF-BP/CRF-R2 complex, primary screen, cell-based, HEK293, calcium dye fluorescence, uHTS. calcium dye fluorescence (FLIPR); percent of saturating CRF peptide response. 350,000 compounds, 0.46% hits. CRF-binding protein / CRF receptor 2 complex (human). activation, % at 13.2 µM. AID 588473, 2011;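 active = activation of at least 50%, plus an integration ratio under a set limit after plate pattern correction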
ANO1 block = TMEM16A chloride channel inhibitors, primary screen, cell-based, HTS. Anoctamin-1 (Mus musculus), Q8BHY3. HEK293 TMEM16A/YFP iodide influx fluorescence, ionomycin. normalized B-score (activity score, 25-100; higher = stronger inhibition) at 10 µM. 310,000 compounds, 1.2% hits;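 active = ratio plate-corrected score three or more library SD toward inhibition, starting fluorescence score within five deviations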;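 note: score derived from kinetic fluorescence span divided by baseline fluorescence per well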
TAAR1 agonist = human TAAR1 agonists, primary screen, Fluo-8 calcium fluorescence, CHO RD-HGA16 cells; Trace amine-associated receptor 1 (Homo sapiens), Q96RJ0; vehicle wells 0%, saturating PEA agonist 100%; activation, % at 3 µM; 360,000 compounds, 0.99% hits; AID 624467, 2012;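 active = activation above the mean activation of all test compounds in the run plus 3 SD, cut at about 38% in these data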
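Test system: RD-HGA16 (CHO) cells co-expressing Gα16 and hTAAR1; dosing: one-point dosing at 3 µM (nominal); timing: 17-24 h seeding, 75 min 37 °C dye, 30 min RT; signal: kinetic Fluo-8 calcium fluorescence; read-out basis: % activation relative to PEA EC100 response; controls: DMSO and PEA EC100; replicates: n 1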
TAAR1 antag = human TAAR1 antagonists, primary screen, Fluo-8 calcium fluorescence, CHO RD-HGA16 cells; Trace amine-associated receptor 1 (Homo sapiens), Q96RJ0; inhibition, % at 3 µM; AID 624466, 2012; 360,000 compounds, 1.5% hits; antagonist;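 active = inhibition above a per-plate cutoff, the mean inhibition of test compounds on that plate plus 3 SD, cut at about 49% in these data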
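System: RD-HGA16 CHO cells with stable hTAAR1 and Gα16 | Probe or stimulus: EC80 β-phenethylamine stimulus | Dosing: 3 µM, single point | Times: Dye loading 75 min at 37 °C, then 30 min room temperature | Measured by: Fluo-8 calcium-sensitive fluorescence | Read-out basis: % inhibition of agonist calcium response | Replicates: n of 1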
CRFR2-BP antag = antagonists of CRF-BP/CRF-R2 complex, primary screen, cell-based, HEK293, calcium dye fluorescence, uHTS | inhibition, % at 11.8 µM | CRF-induced calcium fluorescence | 350,000 compounds, 0.59% hits | AID 588475, 2011;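 active = inhibition of the ligand-induced calcium signal above about 50% at the single tested concentration, limit read from the data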
Of the large screens only hits and unclear results are named; the others gave an inactive call; ! = a repeat was not active.

COc1cccc(-c2cnc3c(NC=O)cc(-c4cccc(NC(C)=O)c4)cn23)c1	TAAR1 antag 55.1 (no result: ANO1 activ, CRFBP-R2 agonist, ANO1 block, CRFR2-BP antag)
CNC(=O)C1CCN(S(=O)(=O)c2c(C)noc2/C=C/c2ccc(OC)cc2)CC1	CRFBP-R2 agonist 54
CN(C)CCCN(C(=O)c1ccc(S(=O)(=O)N(C)C2CCCCC2)cc1)c1nc2ccc(Br)cc2s1	none
CCCNC(=O)C1CCN(S(=O)(=O)c2c(C)noc2/C=C\c2ccc(OC)cc2)CC1	none
CCOC(=O)N(C)[C@H]1C[C@H]2c3[nH]c4c(-c5ccccc5)cccc4c3CCN2C(=O)[C@H]1[C@H](C)O	none (no result: ANO1 activ, CRFBP-R2 agonist, ANO1 block, CRFR2-BP antag)
C[C@@H]1O[C@@H](OCCC(=O)O)[C@H](O)C[C@H]1O	none (no result: ANO1 block)
Cc1ccc(/C=C2/NC(=O)N(Cc3ccccc3)C2=O)s1	TAAR1 agonist 40
CC(C)(C)C(C(=O)NCc1ccccc1)N1CCN(C(=O)C2CCCO2)CC1 (stereo not given)	none (no result: ANO1 activ, CRFBP-R2 agonist, ANO1 block, CRFR2-BP antag)
CC[C@H](C)/C=C/C1=CC2=C(Cl)C(=O)[C@@]3(C)OC(=O)C(C(=O)[C@H](C)[C@@H](C)O)=C3C2=CO1	ANO1 block 25 (no result: TAAR1 agonist, TAAR1 antag)
CC(C)(C)c1ccc(OCCn2nc(C(=O)O)c3ccccc3c2=O)cc1	TAAR1 antag 49
COc1cc([N+](=O)[O-])ccc1NC(=O)CCCOc1cccc(C)c1	TAAR1 antag 106
CC(C)(C)C(=O)NC(=S)NNC(=O)C(c1ccccc1)c1ccccc1	CRFBP-R2 agonist 192, ANO1 block 100 (no result: TAAR1 agonist, TAAR1 antag)
CC(C)CN(C(=O)COC(=O)C(C)N1C(=O)c2ccccc2C1=O)c1c(N)n(Cc2ccccc2)c(=O)[nH]c1=O (stereo not given)	none
CNC(=O)c1ccc(NC(=O)CC2SC(N3CCCC3)=NC2=O)cc1 (stereo not given)	none (no result: ANO1 activ, ANO1 block)
COc1cccc(NC(=O)c2nc3ncccn3n2)c1	ANO1 activ -5.4
Cc1ccc(S(=O)(=O)N2CC3(O)CN(C(=O)OC(C)C)N(C(=O)OC(C)C)CC3(OC(=O)NCc3ccccc3F)C2)cc1 (stereo not given)	TAAR1 antag 59.7 (no result: ANO1 activ, ANO1 block)
Cc1nn(-c2ccccc2)c2c1C(O)n1c(nc3ccccc31)S2 (stereo not given)	TAAR1 antag 50
CC1C=CCC2C(=O)N(c3cccc(C(=O)Nc4ccc(Br)cc4)c3)C(=O)C12 (stereo not given)	ANO1 block 25, TAAR1 antag 50
Cc1ccc2c(CC(=O)Nc3sccc3C(N)=O)coc2c1	CRFBP-R2 agonist 95
O=S(=O)(c1cccc(F)c1)N1CCc2sccc2C1c1ccc(OC(F)(F)F)cc1 (stereo not given)	none
O=C1c2ccccc2-c2cccc(NS(=O)(=O)c3ccc(C(F)(F)F)cc3)c21	CRFBP-R2 agonist 97
COc1ccc(NC(C)=O)cc1S(=O)(=O)Nc1ccc(S(=O)(=O)N2CCCCC2)cc1	none (no result: ANO1 block)
CCN(CC)S(=O)(=O)c1cccc(C(=O)/C=C2/N(C)c3ccccc3C2(C)C)c1	TAAR1 antag 58.9
CCN(Cc1ccccc1)c1c(C(=O)O)cnc2c1cnn2C	ANO1 activ -4.8
CCOc1ccc(-c2nnn(CC(=O)c3ccc4c(c3)OCCO4)n2)cc1	none
COc1ccccc1N1CCN(C(=O)/C=C/c2ccc3c(c2)OCO3)CC1	none
CCN(C)C1CN(Cc2cn(Cc3cccc(Cl)c3)nn2)S(=O)(=O)C1 (stereo not given)	none (no result: ANO1 activ, CRFBP-R2 agonist, ANO1 block, CRFR2-BP antag)
COc1ccc(NC(=O)C2CCCN(C(=O)Nc3ccc(F)cc3)C2)cc1 (stereo not given)	none
CCOC(=O)CCC(=O)NNC(=O)c1ccc(NC(=O)c2ccccc2)cc1	ANO1 activ -6.83
CCn1cnc2cc(NCc3ccc(Br)cc3)ccc21	CRFBP-R2 agonist 51.8 (no result: ANO1 activ)
O=C(NN1C(=O)/C(=C\c2ccc(O)c([N+](=O)[O-])c2)SC1=S)c1ccccc1Cl	ANO1 activ -5.5
Clc1ccc2[nH]c3c(NCC4CCCO4)ncnc3c2c1 (stereo not given)	ANO1 block 100, TAAR1 antag 53.9 (no result: ANO1 activ, CRFBP-R2 agonist, CRFR2-BP antag)
Cc1ccc(NC(=O)c2cccnc2)cc1S(=O)(=O)N1CCOCC1	none
CCC(=O)Nc1nnc(SCCOC)s1	ANO1 block 25
Cn1c(-c2ccc(C=O)s2)nc2c3ccccc3c3ccccc3c21	CRFBP-R2 agonist 112
CCc1ccc2nc(N(CCCN(C)C)C(=O)c3ccc(S(=O)(=O)N(C)C4CCCCC4)cc3)sc2c1	TAAR1 agonist 38.6, TAAR1 antag 51.0
CSc1ccc(Cn2c(C)c(C(=O)NCc3ccccc3C(F)(F)F)sc2=O)cc1	TAAR1 antag 51.7 (no result: ANO1 activ, CRFBP-R2 agonist, ANO1 block, CRFR2-BP antag)
Cc1cc2c(cc1S(=O)(=O)C(C)CC(=O)NCc1ccco1)OCC(=O)N2 (stereo not given)	none
CCCCCCSc1ccc([C@H]2N[C@@](C)(C(=O)OC)[C@H]3C(=O)N(C)C(=O)[C@@H]23)cc1	ANO1 block 100
COc1ccc(N2CCN(CCNC(=O)Nc3ccc(C)c(Cl)c3)CC2)cc1	none
COc1ccc(Cl)c2sc(NC(=O)C3=COCCO3)nc12	none
O=C(NNC1CC(=O)N(c2ccc(Br)cc2)C1=O)c1cccnc1 (stereo not given)	none
COc1cc2nc(N(CCCN(C)C)C(=O)c3ccc(S(=O)(=O)N4CCc5ccccc54)cc3)sc2cc1OC	TAAR1 agonist 39.9
O=S(=O)(c1ccc(Cl)s1)N1CCN(C/C=C/c2ccccc2)CC1	ANO1 activ -7
CCN(Cc1ccccc1)S(=O)(=O)c1ccc(C(=O)N(CCCN(C)C)c2nc3cc4c(cc3s2)OCCO4)cc1	none
Cc1cc([N+](=O)[O-])ccc1NCc1ccccc1	CRFR2-BP antag 114 (no result: TAAR1 agonist, TAAR1 antag)
O=C(Nc1cccnc1)c1ccc(Br)s1	none
O=C(O)c1ccccc1C=NNc1ccccn1	none (no result: ANO1 block)
CN(C)S(=O)(=O)c1ccc(C(=O)N2CCN(S(=O)(=O)c3ccc4c(c3)OCCO4)CC2)cc1	none (no result: ANO1 block)
CCc1cc2c(NCc3ccccc3)nc(C)nc2s1	none
COc1cccc(C2=CC(=O)C[C@H](c3ccc(Cl)cc3)C2)c1OC	none (no result: ANO1 block)
O=C/C(=C\Nc1ccccn1)c1nc2ccccc2o1	none
O=C(NC(=S)N1CCN(c2ccc(F)cc2)CC1)C12CC3CC(CC(C3)C1)C2	ANO1 activ -5.4
O=S(=O)(c1cccs1)N1CCN(C/C=C/c2ccccc2)CC1	none
CCOC(=O)c1c(C)[nH]c(O)c1C=Nc1ccc(Cl)cc1	none
O=C(OCc1cc(=O)n2ccsc2n1)C1(c2ccccc2)CC1	CRFR2-BP antag 71.4 (no result: ANO1 activ, ANO1 block)
COC(=O)c1cc2c(=O)c3ccccc3oc2nc1/C=C/N(C)C	CRFBP-R2 agonist 198
